Data reported in ChEMBL document CHEMBL1131020, “Synthesis of 7,8-(methylenedioxy)-1-phenyl-3,5-dihydro-4H-2, 3-benzodiazepin-4-ones as novel and potent noncompetitive AMPA receptor antagonists” (J Med Chem, 1998).

Assays:
Rattus norvegicus = organism: Rattus norvegicus; assay: In vitro inhibition of AMPA activated current in xenopus oocytes expressing rat cerebral cortex poly(A)+ RNA.; assay type: functional
Method in brief: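 Two-electrode voltage clamp, holding -70 mV, of Xenopus oocytes injected with ~25 ng rat cerebral cortex poly(A)+ RNA, superfused in Ringer. Baseline current from 10 μM AMPA. Antagonist at increasing concentrations preapplied ~30 s, then coapplied with 10 μM AMPA. IC50 from four-parameter logistic fit to pooled data of 3–4 experiments, mean ± SEM.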

Mus musculus = assay: In vivo anticonvulsant activity in mouse determined by maximum electroshock induced seizure (MES) assay; assay type: functional
Method in brief: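 Male NSA mice; compound in 10% Tween-80/water, iv, 5 min before test. Corneal electrodes deliver 50 mA, 60 pulses/s, 0.8-ms pulse width, 1-s d.c. Protection means no tonic hindlimb extension >90° within 30 s. Screened at 10 mg/kg (n = 8), then 4–5 doses (n = 15–24/dose). ED50 with 95% CI by Litchfield–Wilcoxon.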

SMILES | IC50 (Rattus norvegicus) [µM] | ED50 (Mus musculus) [mg/kg]
COc1cc2c(cc1OC)C(c1ccc(N)cc1)=NNC(=O)C2 | 180 | > 10
Nc1ccc(C2=NNC(=O)Cc3cc4c(cc32)OCO4)cc1 | 2.7 | 2.8
O=C1Cc2cc3c(cc2C(c2ccc(F)cc2)=NN1)OCO3 | 62 | > 10
O=C1Cc2cc3c(cc2C(c2ccccc2)=NN1)OCO3 | 21 | 12.9
O=C1Cc2cc3c(cc2C(c2ccc([N+](=O)[O-])cc2)=NN1)OCO3 | 56 | > 10
Cc1ccc(C2=NNC(=O)Cc3cc4c(cc32)OCO4)cc1 | 15 | 16
COc1ccc(C2=NNC(=O)Cc3cc4c(cc32)OCO4)cc1 | 23 | 
CC1=NN=C(c2ccc(N)cc2)c2cc3c(cc2C1)OCO3 [GYKI-52466] | 6.9 | 4.6
